{"data": "Measurements of several laboratories", "pH": "7.4", "note": "Lines come from different studies, so protocols differ."}
{"Compound": "CN1CCC(Nc2ncnc3ccc(-c4cccc(N5CCOCC5)c4)cc23)CC1", "assay": "shake flask", "test system": "aqueous buffer", "logD": 2.5}
{"Compound": "C=C1C[C@@]23CC[C@H]4[C@@](C)(CCC[C@@]4(C)C(=O)O[C@@H]4O[C@H](CO)[C@@H](O)[C@H](O)[C@H]4O)[C@@H]2CC[C@]1(O[C@@H]1O[C@H](CO)[C@@H](O)[C@H](O)[C@H]1O)C3", "assay": "shake flask", "test system": "aqueous buffer", "logD": -1.45}
{"Compound": "O=C(O)c1ccc(NS(=O)(=O)c2ccc(Cl)c(Cl)c2)cc1", "assay": "shake flask", "test system": "aqueous buffer", "logD": 0.6}
{"Compound": "CNS(=O)(=O)c1ccc(Nc2ncc(C(F)(F)F)c(N3CCC(C)(O)CC3)n2)c(C)c1", "assay": "shake flask", "test system": "aqueous buffer", "conditions": "1 h", "logD": 3.8}
{"Compound": "C[C@H]1CN(c2cccc(-c3ccc4ncnc(Nc5ncco5)c4c3)c2)CCO1", "assay": "shake flask", "test system": "aqueous buffer", "logD": "> 4.3"}
{"Compound": "N[C@@H](COCC(=O)N1CCC[C@H](C(=O)NCc2nc(-c3ccc(C(F)(F)F)cc3)cs2)C1)c1ccccc1", "assay": "shake flask", "test system": "aqueous buffer", "logD": 3}
{"Compound": "CC(C)N=c1cc2n(-c3ccc(Cl)cc3)c3ccccc3nc-2cc1Nc1ccc(Cl)cc1", "assay": "shake flask", "test system": "aqueous buffer", "logD": 5.76}
{"Compound": "COc1cnc(Nc2cnnc3ccc(-c4ccc(N5CCN(C)CC5)cc4)cc23)nc1", "assay": "shake flask", "test system": "aqueous buffer", "logD": 3.2}
{"Compound": "CN1CCN(c2cccc(-c3ccc4ncnc(Nc5ccc(Cl)c(C(F)(F)F)c5)c4c3)c2)CC1", "assay": "shake flask", "test system": "aqueous buffer", "logD": "> 4.3"}
{"Compound": "C=CC(=O)N1CC2(CCN(c3nc4c(c(-c5cc(O)cc6ccccc56)c3C)COC(C)(C)C4)C2)C1", "logD": 4.3}
{"Compound": "C[C@@H]1COCCN1c1cccc(-c2ccc3ncnc(Nc4ncco4)c3c2)c1", "assay": "shake flask", "test system": "aqueous buffer", "logD": 4.2}
{"Compound": "Cc1ccc(Nc2cnnc3ccc(-c4ccc(N5CCCN(C)CC5)cc4)cc23)cn1", "assay": "shake flask", "test system": "aqueous buffer", "logD": 3.3}
{"Compound": "N=C(CC(O)c1cc2c(F)cc(F)cc2c2cc(C(F)(F)F)ccc12)Nc1ccc(Br)cc1 (stereo not shown)", "logD": 5.37}
{"Compound": "c1cc(-c2ccc3ncnc(Nc4ncco4)c3c2)nc(N2C[C@H]3C[C@@H]2CO3)n1", "assay": "shake flask", "test system": "aqueous buffer", "logD": 3.1}
{"Compound": "C[C@H](O)c1cnc(NS(=O)(=O)c2ccc(C(F)(F)F)c(Cl)c2)nc1", "assay": "shake flask", "test system": "aqueous buffer", "logD": 0.4}
{"Compound": "C=CC(=O)N1CC2(CCN(c3nc4c(c(-c5c(C)ccc6[nH]ncc56)c3C#N)COC(C)(C)C4)C2)C1", "logD": 2.8}
{"Compound": "Cc1nc(Nc2ncnc3ccc(-c4cccc(N5CCOCC5)c4)cc23)oc1C", "assay": "shake flask", "test system": "aqueous buffer", "logD": 4.3}
{"Compound": "O=C(O)c1ccc(NS(=O)(=O)c2ccc(Cl)c(Cl)c2)cc1F", "assay": "shake flask", "test system": "aqueous buffer", "logD": -0.2}
{"Compound": "COCC(=O)N1CCC[C@H](C(=O)NCc2nc(-c3ccc(C#N)cc3)cs2)C1", "assay": "shake flask", "test system": "aqueous buffer", "logD": 1.5}
{"Compound": "CNS(=O)(=O)c1ccc(Nc2ncc(C(F)(F)F)c([C@H]3CC[C@](C)(O)CC3)n2)c(C)c1", "assay": "shake flask", "test system": "aqueous buffer", "conditions": "1 h", "logD": 3.6}
{"Compound": "C=CC(=O)N1CC2(CCN(c3nc4c(c(-c5c(C)ccc6[nH]ncc56)c3C#N)C[C@H]3C[C@@H]4C3(C)C)C2)C1", "logD": 4.4}
{"Compound": "C[C@@H]1CN(c2cccc(-c3ccc4ncnc(Nc5ncco5)c4c3)c2)C[C@H](C)O1", "assay": "shake flask", "test system": "aqueous buffer", "logD": "> 3.6"}
{"Compound": "CCOCC(=O)N1CCC[C@H](C(=O)NCc2nc(-c3ccc(C)nc3)cs2)C1", "assay": "shake flask", "test system": "aqueous buffer", "logD": 1.4}
{"Compound": "C=CC(=O)N1CC2(CCN(c3nc4c(c(-c5cc(O)cc6ccccc56)c3Cl)COC(C)(C)C4)C2)C1", "logD": 4.9}
{"Compound": "N#Cc1ccc(-c2csc(CNC(=O)[C@H]3CCCN(C(=O)CCN)C3)n2)cc1", "assay": "shake flask", "test system": "aqueous buffer", "logD": -0.69}
{"Compound": "O=C(O)c1ccc(NS(=O)(=O)c2ccc(Cl)c(Cl)c2)c2ncccc12", "assay": "shake flask", "test system": "aqueous buffer", "logD": 0.9}
{"Compound": "CN1CCN(c2cccc(-c3ccc4ncnc(Nc5ccc([N+](=O)[O-])c(C(F)(F)F)c5)c4c3)c2)CC1", "assay": "shake flask", "test system": "aqueous buffer", "logD": "> 3.9"}
{"Compound": "NCCOCC(=O)N1CCC[C@H](C(=O)NCc2nc(-c3ccc(C(F)(F)F)cc3)cs2)C1", "assay": "shake flask", "test system": "aqueous buffer", "logD": 0.47}
